Assay results: ChEMBL document CHEMBL5058577, “EUbOPEN Chemogenomics Library 2 (Multiplex)” (2022)

Tested on: Fibroblast
Assay: Multiplex assay against human fibroblast
Assay type: toxicity, cell-based
Method in brief: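 With compound added, live cells were imaged on a CQ1 microscope at 37°C and 5% CO2; staining with Hoechst33342, BioTracker Green Microtubule Cytoskeleton Dye, MitoTracker Red and Annexin V Alexa Fluor 680 had been done at seeding. The CellPathfinder machine-learning gating scheme split cells into Hoechst high-intensity objects or normal cells, normal cells into healthy, pyknosed or fragmented nuclei, and pyknosed cells into mitotic or apoptotic. The tubulin, mitochondrial-mass and membrane-permeability phenotypes are per cents of healthy-nucleus cells.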

[1] = 12 h, 1 µM, compound concentration 1 uM, replicate 1
[2] = 12 h, 1 µM, compound concentration 1 uM, replicate 2
[3] = 12 h, 10 µM, compound concentration 10 uM, replicate 1
[4] = 12 h, 10 µM, compound concentration 10 uM, replicate 2
[5] = 24 h, 1 µM, compound concentration 1 uM, replicate 1
[6] = 24 h, 1 µM, compound concentration 1 uM, replicate 2
[7] = 24 h, 10 µM, compound concentration 10 uM, replicate 1
[8] = 24 h, 10 µM, compound concentration 10 uM, replicate 2
[9] = 48 h, 1 µM, compound concentration 1 uM, replicate 1
[10] = 48 h, 1 µM, compound concentration 1 uM, replicate 2
[11] = 48 h, 10 µM, compound concentration 10 uM, replicate 1
[12] = 48 h, 10 µM, compound concentration 10 uM, replicate 2

Compound: CC(C)(O)C(=O)N1CCN(c2ccc(C(F)(F)F)c(C3=C(c4c[nH]c5ccccc45)C(=O)NC3=O)c2)CC1
- Population Apoptotic (%) [1]: 41%
- Population Fragmented Nuclei (%) [1]: 14%
- Population Healthy Nuclei (%) [1]: 68%
- Population Hoechst High Intensity Objects (%) [1]: 2%
- Population Membrane Permeable-Phenotype (%) [1]: 0%
- Population Mitochondria Different-Phenotype (%) [1]: 9%
- Population Mitotic Cells (%) [1]: 58%
- Population Normal (%) [1]: 97%
- Population Pyknosed Nuclei (%) [1]: 17%
- Population Tubulin-Different-Phenotype (%) [1]: 30%
- Total Cell Count [1]: 144
- Population Apoptotic (%) [2]: 32%
- Population Fragmented Nuclei (%) [2]: 30%
- Population Healthy Nuclei (%) [2]: 46%
- Population Hoechst High Intensity Objects (%) [2]: 5%
- Population Membrane Permeable-Phenotype (%) [2]: 5%
- Population Mitochondria Different-Phenotype (%) [2]: 5%
- Population Mitotic Cells (%) [2]: 67%
- Population Normal (%) [2]: 94%
- Population Pyknosed Nuclei (%) [2]: 22%
- Population Tubulin-Different-Phenotype (%) [2]: 56%
- Total Cell Count [2]: 170
- Population Apoptotic (%) [3]: 33%
- Population Fragmented Nuclei (%) [3]: 17%
- Population Healthy Nuclei (%) [3]: 50%
- Population Hoechst High Intensity Objects (%) [3]: 4%
- Population Membrane Permeable-Phenotype (%) [3]: 1%
- Population Mitochondria Different-Phenotype (%) [3]: 25%
- Population Mitotic Cells (%) [3]: 66%
- Population Normal (%) [3]: 96%
- Population Pyknosed Nuclei (%) [3]: 32%
- Population Tubulin-Different-Phenotype (%) [3]: 83%
- Total Cell Count [3]: 125
- Population Apoptotic (%) [4]: 35%
- Population Fragmented Nuclei (%) [4]: 26%
- Population Healthy Nuclei (%) [4]: 31%
- Population Hoechst High Intensity Objects (%) [4]: 6%
- Population Membrane Permeable-Phenotype (%) [4]: 15%
- Population Mitochondria Different-Phenotype (%) [4]: 10%
- Population Mitotic Cells (%) [4]: 64%
- Population Normal (%) [4]: 93%
- Population Pyknosed Nuclei (%) [4]: 42%
- Population Tubulin-Different-Phenotype (%) [4]: 90%
- Total Cell Count [4]: 137
- Population Apoptotic (%) [5]: 50%
- Population Fragmented Nuclei (%) [5]: 22%
- Population Healthy Nuclei (%) [5]: 61%
- Population Hoechst High Intensity Objects (%) [5]: 1%
- Population Membrane Permeable-Phenotype (%) [5]: 0%
- Population Mitochondria Different-Phenotype (%) [5]: 3%
- Population Mitotic Cells (%) [5]: 50%
- Population Normal (%) [5]: 98%
- Population Pyknosed Nuclei (%) [5]: 16%
- Population Tubulin-Different-Phenotype (%) [5]: 40%
- Total Cell Count [5]: 161
- Population Apoptotic (%) [6]: 31%
- Population Fragmented Nuclei (%) [6]: 31%
- Population Healthy Nuclei (%) [6]: 45%
- Population Hoechst High Intensity Objects (%) [6]: 8%
- Population Membrane Permeable-Phenotype (%) [6]: 2%
- Population Mitochondria Different-Phenotype (%) [6]: 8%
- Population Mitotic Cells (%) [6]: 68%
- Population Normal (%) [6]: 91%
- Population Pyknosed Nuclei (%) [6]: 23%
- Population Tubulin-Different-Phenotype (%) [6]: 58%
- Total Cell Count [6]: 176
- Population Apoptotic (%) [7]: 26%
- Population Fragmented Nuclei (%) [7]: 24%
- Population Healthy Nuclei (%) [7]: 40%
- Population Hoechst High Intensity Objects (%) [7]: 7%
- Population Membrane Permeable-Phenotype (%) [7]: 2%
- Population Mitochondria Different-Phenotype (%) [7]: 30%
- Population Mitotic Cells (%) [7]: 73%
- Population Normal (%) [7]: 92%
- Population Pyknosed Nuclei (%) [7]: 34%
- Population Tubulin-Different-Phenotype (%) [7]: 79%
- Total Cell Count [7]: 131
- Population Apoptotic (%) [8]: 36%
- Population Fragmented Nuclei (%) [8]: 27%
- Population Healthy Nuclei (%) [8]: 33%
- Population Hoechst High Intensity Objects (%) [8]: 3%
- Population Membrane Permeable-Phenotype (%) [8]: 6%
- Population Mitochondria Different-Phenotype (%) [8]: 20%
- Population Mitotic Cells (%) [8]: 63%
- Population Normal (%) [8]: 96%
- Population Pyknosed Nuclei (%) [8]: 39%
- Population Tubulin-Different-Phenotype (%) [8]: 90%
- Total Cell Count [8]: 138
- Population Apoptotic (%) [9]: 64%
- Population Fragmented Nuclei (%) [9]: 21%
- Population Healthy Nuclei (%) [9]: 61%
- Population Hoechst High Intensity Objects (%) [9]: 5%
- Population Membrane Permeable-Phenotype (%) [9]: 0%
- Population Mitochondria Different-Phenotype (%) [9]: 12%
- Population Mitotic Cells (%) [9]: 36%
- Population Normal (%) [9]: 94%
- Population Pyknosed Nuclei (%) [9]: 17%
- Population Tubulin-Different-Phenotype (%) [9]: 38%
- Total Cell Count [9]: 155
- Population Apoptotic (%) [10]: 41%
- Population Fragmented Nuclei (%) [10]: 33%
- Population Healthy Nuclei (%) [10]: 37%
- Population Hoechst High Intensity Objects (%) [10]: 7%
- Population Membrane Permeable-Phenotype (%) [10]: 1%
- Population Mitochondria Different-Phenotype (%) [10]: 15%
- Population Mitotic Cells (%) [10]: 58%
- Population Normal (%) [10]: 92%
- Population Pyknosed Nuclei (%) [10]: 28%
- Population Tubulin-Different-Phenotype (%) [10]: 67%
- Total Cell Count [10]: 165
- Population Apoptotic (%) [11]: 54%
- Population Fragmented Nuclei (%) [11]: 33%
- Population Healthy Nuclei (%) [11]: 27%
- Population Hoechst High Intensity Objects (%) [11]: 12%
- Population Membrane Permeable-Phenotype (%) [11]: 0%
- Population Mitochondria Different-Phenotype (%) [11]: 53%
- Population Mitotic Cells (%) [11]: 45%
- Population Normal (%) [11]: 87%
- Population Pyknosed Nuclei (%) [11]: 38%
- Population Tubulin-Different-Phenotype (%) [11]: 93%
- Total Cell Count [11]: 123
- Population Fragmented Nuclei (%) [12]: 35%
- Population Healthy Nuclei (%) [12]: 25%
- Population Hoechst High Intensity Objects (%) [12]: 6%
- Population Membrane Permeable-Phenotype (%) [12]: 10%
- Population Mitochondria Different-Phenotype (%) [12]: 30%
- Population Normal (%) [12]: 93%
- Population Pyknosed Nuclei (%) [12]: 40%
- Population Tubulin-Different-Phenotype (%) [12]: 83%
- Total Cell Count [12]: 129
